# Assay results taken from ChEMBL document CHEMBL1268868, “Discovery and mechanistic study of a class of protein arginine methylation inhibitors” (J Med Chem, 2010).
# Active and inactive are the calls of the source. No cut-off for these calls is given here.
# Target: Protein arginine N-methyltransferase 6 (Homo sapiens, UniProt Q96LA8)
# Experiment: Inhibition of His6x-tagged PRMT6-mediated arginine methylation expressed in Escherichia coli BL21 (DE3) using H3(1-31) peptide and [14C]-SAM by scintillation counting
# Summary of the method: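 His6x-PRMT6 from E. coli BL21(DE3), Ni-NTA purified; 0.5 μM enzyme, 10 μM H3(1-31), 5 μM [14C]-SAM and varied inhibitor at 30 °C in HEPES pH 8.0 buffer with DTT, EDTA, NaCl; 5 min preincubation before enzyme. Product captured on P81 paper, counted by liquid scintillation; IC50 taken at half-maximal activity.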
# Sequence of Protein arginine N-methyltransferase 6 (Q96LA8 whole entry): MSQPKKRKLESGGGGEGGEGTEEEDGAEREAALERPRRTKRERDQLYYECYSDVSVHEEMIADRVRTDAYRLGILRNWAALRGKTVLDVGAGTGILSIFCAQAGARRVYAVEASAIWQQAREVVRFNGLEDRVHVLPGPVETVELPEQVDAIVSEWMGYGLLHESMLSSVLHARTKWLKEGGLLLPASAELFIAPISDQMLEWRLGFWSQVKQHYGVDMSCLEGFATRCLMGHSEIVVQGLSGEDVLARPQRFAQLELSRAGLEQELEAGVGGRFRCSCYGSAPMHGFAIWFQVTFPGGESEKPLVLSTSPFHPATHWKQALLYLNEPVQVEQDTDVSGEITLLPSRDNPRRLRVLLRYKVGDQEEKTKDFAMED
row,IC50,Structure (SMILES)
1,39.2 µM,CC(=O)Nc1ccc(/N=N/c2c(S(=O)(=O)O)cc3cc(NC(=O)Nc4ccc5c(O)c(/N=N/c6ccccc6)c(S(=O)(=O)O)cc5c4)ccc3c2O)cc1

# Target: T1, Protein arginine N-methyltransferase 1 (Homo sapiens, UniProt Q99873)
# Experiment: Inhibition of His6x-tagged PRMT1-mediated arginine methylation expressed in Escherichia coli BL21 (DE3) assessed as residual activity at 500 uM using H4(1-20) and [14C]-AdoMet by scintillation counting
# Target sequence in this assay (Q99873 whole entry, looked up): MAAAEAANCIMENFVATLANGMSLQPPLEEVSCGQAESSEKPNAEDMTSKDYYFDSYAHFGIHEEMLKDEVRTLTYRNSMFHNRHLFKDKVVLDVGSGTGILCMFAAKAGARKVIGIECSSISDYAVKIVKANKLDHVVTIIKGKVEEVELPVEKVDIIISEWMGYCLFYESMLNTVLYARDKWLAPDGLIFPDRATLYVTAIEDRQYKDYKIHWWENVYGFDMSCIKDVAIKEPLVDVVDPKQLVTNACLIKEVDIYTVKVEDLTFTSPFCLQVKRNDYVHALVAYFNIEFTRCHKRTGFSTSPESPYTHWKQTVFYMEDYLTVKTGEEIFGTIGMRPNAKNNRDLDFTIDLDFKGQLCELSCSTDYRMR
row,Structure (SMILES),inhibition
1,O=S(=O)(O)c1cc(O)c2c(S(=O)(=O)O)cc(S(=O)(=O)O)cc2c1,inactive
2,COc1cc(C=O)cc(I)c1OS(=O)(=O)c1ccc2ccccc2c1,inactive
3,COc1ccc(S(=O)(=O)Nc2ccc(S(=O)(=O)Nc3cccc4ccccc34)cc2)cc1OC,inactive
4,CCOc1cc(C=O)ccc1OS(=O)(=O)c1ccc2ccccc2c1,inactive
5,O=Cc1ccc(OS(=O)(=O)c2ccc3ccccc3c2)c(Br)c1,inactive
6,NS(=O)(=O)c1ccc2c(O)cc(S(N)(=O)=O)cc2c1,inactive
7,Nc1cc(S(=O)(=O)O)cc2cccc(S(=O)(=O)O)c12,inactive
8,CNc1ccc2c(O)cc(S(=O)(=O)O)cc2c1,inactive
9,CCOC(=O)c1ccc(N2C(=O)CC(Sc3ccccc3C(=O)O)C2=O)cc1 (stereo not given),inactive
10,CCOc1cc(C=O)cc(Br)c1OS(=O)(=O)c1ccc2ccccc2c1,inactive
11,O=S(=O)(Oc1c(Br)cc(Br)cc1Br)c1ccc2ccccc2c1,inactive

# Next, values leading:
row,inhibition,Structure (SMILES)
1,inactive,CCOc1ccc(S(=O)(=O)NCCNS(=O)(=O)c2ccc(OCC)c3ccccc23)c2ccccc12
2,inactive,O=S(=O)(Nc1ccccc1)c1cc(S(=O)(=O)Nc2ccccc2)c2cc(O)ccc2c1
3,inactive,COc1ccc(S(=O)(=O)Oc2ccc3ccccc3c2)c2ccccc12
4,inactive,NS(=O)(=O)c1ccc(CNc2ccnc3cc4ccccc4cc23)cc1
5,inactive,CC(=O)Nc1cc([N+](=O)[O-])c(N(C)S(=O)(=O)c2ccccc2)c2ccccc12
6,inactive,O=S(=O)(Oc1cccc2c(OS(=O)(=O)c3ccccc3)cccc12)c1ccccc1

# Target: T2, Histone-arginine methyltransferase CARM1 (Mus musculus, UniProt Q9WVG6)
# T2 sequence (Q9WVG6 whole entry): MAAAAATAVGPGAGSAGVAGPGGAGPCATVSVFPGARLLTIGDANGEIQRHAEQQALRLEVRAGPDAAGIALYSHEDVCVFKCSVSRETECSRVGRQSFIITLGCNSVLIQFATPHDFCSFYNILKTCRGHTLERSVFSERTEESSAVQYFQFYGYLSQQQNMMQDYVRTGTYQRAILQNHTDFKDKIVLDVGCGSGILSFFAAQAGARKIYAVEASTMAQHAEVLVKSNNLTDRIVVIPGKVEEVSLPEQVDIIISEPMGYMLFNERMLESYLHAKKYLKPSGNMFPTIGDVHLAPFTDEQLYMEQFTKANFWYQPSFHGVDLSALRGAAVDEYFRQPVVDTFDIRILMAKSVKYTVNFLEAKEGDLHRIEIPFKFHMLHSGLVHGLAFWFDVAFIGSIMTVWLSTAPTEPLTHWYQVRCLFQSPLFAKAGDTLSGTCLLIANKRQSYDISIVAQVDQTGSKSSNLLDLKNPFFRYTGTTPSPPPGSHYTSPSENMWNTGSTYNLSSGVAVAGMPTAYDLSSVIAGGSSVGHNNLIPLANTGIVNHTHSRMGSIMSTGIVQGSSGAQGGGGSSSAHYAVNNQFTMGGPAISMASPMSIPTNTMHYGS
# Experiment: Inhibition of mouse GST-tagged CARM1-mediated arginine methylation expressed in Escherichia coli BL21 (DE3) using H3(1-31) and [14C]-SAM by scintillation counting
# Summary of the method: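 GST-tagged mouse CARM1 from E. coli BL21(DE3), glutathione-agarose purified; 5 μM enzyme, 1 mM H3(1-31), 30 μM [14C]-SAM, inhibitor up to 500 μM, 30 °C in 50 mM HEPES pH 8.0, 0.5 mM DTT, 1 mM EDTA, 50 mM NaCl. P81 filter capture, liquid scintillation counting.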
row,IC50,Structure (SMILES)
1,2000 µM,CC(=O)Nc1ccc(/N=N/c2c(S(=O)(=O)O)cc3cc(NC(=O)Nc4ccc5c(O)c(/N=N/c6ccccc6)c(S(=O)(=O)O)cc5c4)ccc3c2O)cc1

# Target: T1, Protein arginine N-methyltransferase 1
# Experiment: Inhibition of His6x-tagged PRMT1-mediated arginine methylation expressed in Escherichia coli BL21 (DE3) assessed as residual activity at 100 uM using H4(1-20) and [14C]-AdoMet by scintillation counting; values are per cent of control
# Target sequence in this assay (Q99873 whole entry, looked up): as the sequence (Q99873 whole entry, looked up) above
row,residual activity,Structure (SMILES)
1,86.9%,O=C(Nc1cccc2c(S(=O)(=O)O)cccc12)c1ccccc1
2,71.4%,CC(=O)Nc1ccc2cc(S(=O)(=O)O)cc(OS(=O)(=O)c3ccccc3)c2c1

# Target: Protein arginine N-methyltransferase 3 (Homo sapiens, UniProt O60678)
# Experiment: Inhibition of His6x-tagged PRMT3-mediated arginine methylation expressed in Escherichia coli BL21 (DE3) using GAR R4 peptide and [14C]-SAM by scintillation counting
# Summary of the method: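 His6x-PRMT3 expressed in E. coli BL21(DE3), Ni-NTA purified; 0.1 μM enzyme, 2 μM R4 peptide, 5 μM [14C]-SAM, varied inhibitor, 30 °C in 50 mM HEPES pH 8.0, 0.5 mM DTT, 1 mM EDTA, 50 mM NaCl; 5 min preincubation before enzyme. P81 filter capture, liquid scintillation; IC50 = inhibitor concentration giving half-maximal activity.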
# Sequence of Protein arginine N-methyltransferase 3 (O60678 whole entry): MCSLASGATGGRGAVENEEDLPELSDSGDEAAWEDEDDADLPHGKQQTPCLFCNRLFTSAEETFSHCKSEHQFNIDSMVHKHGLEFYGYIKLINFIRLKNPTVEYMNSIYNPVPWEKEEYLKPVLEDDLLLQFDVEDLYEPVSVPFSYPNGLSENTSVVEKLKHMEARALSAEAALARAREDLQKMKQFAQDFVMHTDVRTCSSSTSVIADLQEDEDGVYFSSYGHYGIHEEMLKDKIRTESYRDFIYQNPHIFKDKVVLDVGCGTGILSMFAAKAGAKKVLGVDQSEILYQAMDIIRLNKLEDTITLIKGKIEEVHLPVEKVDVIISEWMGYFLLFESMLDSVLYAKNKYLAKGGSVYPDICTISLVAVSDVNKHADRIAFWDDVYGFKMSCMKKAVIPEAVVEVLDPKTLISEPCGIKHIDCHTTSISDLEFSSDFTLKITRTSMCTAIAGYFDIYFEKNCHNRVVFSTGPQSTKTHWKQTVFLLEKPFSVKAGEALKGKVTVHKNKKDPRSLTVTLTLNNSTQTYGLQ
row,IC50,Structure (SMILES)
1,7.1 µM,CC(=O)Nc1ccc(/N=N/c2c(S(=O)(=O)O)cc3cc(NC(=O)Nc4ccc5c(O)c(/N=N/c6ccccc6)c(S(=O)(=O)O)cc5c4)ccc3c2O)cc1

# Target: T1, Protein arginine N-methyltransferase 1
# Experiment: Inhibition of His6x-tagged PRMT1-mediated protein arginine methylation expressed in Escherichia coli BL21 (DE3) using GAR R4 peptide and [14C]-AdoMet by scintillation counting
# Target sequence in this assay (Q99873 whole entry): as the sequence (Q99873 whole entry, looked up) above
row,IC50,Structure (SMILES)
1,1010 µM,Cc1ccc(C(=O)Nc2ccc(S(=O)(=O)O)c3cc(S(=O)(=O)O)cc(S(=O)(=O)O)c23)cc1NC(=O)c1cccc(NC(=O)Nc2cccc(C(=O)Nc3cc(C(=O)Nc4ccc(S(=O)(=O)O)c5cc(S(=O)(=O)O)cc(S(=O)(=O)O)c45)ccc3C)c2)c1 [SURAMIN]
2,463 µM,O=S(=O)(O)c1cc(O)c2c(/N=N/c3c(S(=O)(=O)O)cc4cc(S(=O)(=O)O)cc(O)c4c3O)cc(S(=O)(=O)O)cc2c1

# Target: T1, Protein arginine N-methyltransferase 1
# Experiment: Inhibition of His6x-tagged PRMT1-mediated protein arginine methylation expressed in Escherichia coli BL21 (DE3) using H4(1-20) and [14C]-SAM by scintillation counting
# Target sequence in this assay (Q99873 whole entry): as the sequence (Q99873 whole entry, looked up) above
row,IC50,Structure (SMILES)
1,5.33 µM,Cc1ccc(C(=O)Nc2ccc(S(=O)(=O)O)c3cc(S(=O)(=O)O)cc(S(=O)(=O)O)c23)cc1NC(=O)c1cccc(NC(=O)Nc2cccc(C(=O)Nc3cc(C(=O)Nc4ccc(S(=O)(=O)O)c5cc(S(=O)(=O)O)cc(S(=O)(=O)O)c45)ccc3C)c2)c1 [SURAMIN]
2,72.1 µM,O=S(=O)(O)c1cc(O)c2c(/N=N/c3c(S(=O)(=O)O)cc4cc(S(=O)(=O)O)cc(O)c4c3O)cc(S(=O)(=O)O)cc2c1

# Target: T1, Protein arginine N-methyltransferase 1
# Experiment: Inhibition of His6x-tagged PRMT1-mediated protein arginine methylation expressed in Escherichia coli BL21 (DE3) assessed as retained fractional activity of enzyme at 100 uM using H4(1-20) and [14C]-AdoMet by scintillation counting
# Set-up: scale not given: the % may be the effect or the level left
# Summary of the method: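 His6x-PRMT1 (0.1 μM) with 2 μM H4(1-20) and 5 μM [14C]-AdoMet, compound at 100 μM or absent, 30 °C in 50 mM HEPES pH 8.0, 0.5 mM DTT, 1 mM EDTA, 50 mM NaCl. Substrates and compound preincubated 5 min before enzyme addition. Quenched on P81 paper, NaHCO3 wash, methylated product counted by liquid scintillation.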
# Target sequence in this assay (Q99873 whole entry, looked up): as above
row,Activity,Structure (SMILES)
1,100%,Cn1c(SCC(=O)Nc2ccccc2)nnc1-c1cncc(C#Cc2ccccc2)c1
2,100%,Cc1ccccc1Nc1nc(-c2ccccc2)c(C(=O)Nc2cccnc2)s1
3,100%,O=C1N=c2ccccc2=C1Nc1ccc(Cc2ccc(NC3=c4ccccc4=NC3=O)cc2)cc1
4,100%,CCOC(=O)[C@H]1CCCN(S(=O)(=O)c2cc(S(=O)(=O)c3ccccc3)cs2)C1
5,100%,O=C(OC[C@@H]1CO[C@@](Cn2ccnc2)(c2ccc(Cl)cc2Cl)O1)c1ccccc1
6,100%,N#Cc1cccc(C#N)c1Oc1ccc(S(=O)(=O)Nc2ccc(Cl)cc2)cc1

# Target: T3, Histone acetyltransferase p300 (Homo sapiens, UniProt Q09472)
# Experiment: Inhibition of HAT p300-mediated […] using H4(1-20) and [14C]-acetyl CoA by scintillation counting
# Summary of the method: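 Recombinant p300 HAT domain (1287-1666), 20 nM, with 10 μM H4(1-20) and 10 μM [14C]-acetyl CoA plus increasing inhibitor in 50 mM HEPES pH 8.0, 50 mM NaCl, 0.5 mM DTT, 1 mM EDTA; 10 min at 30 °C. Quenched on P81 filter paper, acetylated product counted by liquid scintillation; fractional activity plotted against inhibitor concentration.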
# T3 sequence (Q09472 whole entry): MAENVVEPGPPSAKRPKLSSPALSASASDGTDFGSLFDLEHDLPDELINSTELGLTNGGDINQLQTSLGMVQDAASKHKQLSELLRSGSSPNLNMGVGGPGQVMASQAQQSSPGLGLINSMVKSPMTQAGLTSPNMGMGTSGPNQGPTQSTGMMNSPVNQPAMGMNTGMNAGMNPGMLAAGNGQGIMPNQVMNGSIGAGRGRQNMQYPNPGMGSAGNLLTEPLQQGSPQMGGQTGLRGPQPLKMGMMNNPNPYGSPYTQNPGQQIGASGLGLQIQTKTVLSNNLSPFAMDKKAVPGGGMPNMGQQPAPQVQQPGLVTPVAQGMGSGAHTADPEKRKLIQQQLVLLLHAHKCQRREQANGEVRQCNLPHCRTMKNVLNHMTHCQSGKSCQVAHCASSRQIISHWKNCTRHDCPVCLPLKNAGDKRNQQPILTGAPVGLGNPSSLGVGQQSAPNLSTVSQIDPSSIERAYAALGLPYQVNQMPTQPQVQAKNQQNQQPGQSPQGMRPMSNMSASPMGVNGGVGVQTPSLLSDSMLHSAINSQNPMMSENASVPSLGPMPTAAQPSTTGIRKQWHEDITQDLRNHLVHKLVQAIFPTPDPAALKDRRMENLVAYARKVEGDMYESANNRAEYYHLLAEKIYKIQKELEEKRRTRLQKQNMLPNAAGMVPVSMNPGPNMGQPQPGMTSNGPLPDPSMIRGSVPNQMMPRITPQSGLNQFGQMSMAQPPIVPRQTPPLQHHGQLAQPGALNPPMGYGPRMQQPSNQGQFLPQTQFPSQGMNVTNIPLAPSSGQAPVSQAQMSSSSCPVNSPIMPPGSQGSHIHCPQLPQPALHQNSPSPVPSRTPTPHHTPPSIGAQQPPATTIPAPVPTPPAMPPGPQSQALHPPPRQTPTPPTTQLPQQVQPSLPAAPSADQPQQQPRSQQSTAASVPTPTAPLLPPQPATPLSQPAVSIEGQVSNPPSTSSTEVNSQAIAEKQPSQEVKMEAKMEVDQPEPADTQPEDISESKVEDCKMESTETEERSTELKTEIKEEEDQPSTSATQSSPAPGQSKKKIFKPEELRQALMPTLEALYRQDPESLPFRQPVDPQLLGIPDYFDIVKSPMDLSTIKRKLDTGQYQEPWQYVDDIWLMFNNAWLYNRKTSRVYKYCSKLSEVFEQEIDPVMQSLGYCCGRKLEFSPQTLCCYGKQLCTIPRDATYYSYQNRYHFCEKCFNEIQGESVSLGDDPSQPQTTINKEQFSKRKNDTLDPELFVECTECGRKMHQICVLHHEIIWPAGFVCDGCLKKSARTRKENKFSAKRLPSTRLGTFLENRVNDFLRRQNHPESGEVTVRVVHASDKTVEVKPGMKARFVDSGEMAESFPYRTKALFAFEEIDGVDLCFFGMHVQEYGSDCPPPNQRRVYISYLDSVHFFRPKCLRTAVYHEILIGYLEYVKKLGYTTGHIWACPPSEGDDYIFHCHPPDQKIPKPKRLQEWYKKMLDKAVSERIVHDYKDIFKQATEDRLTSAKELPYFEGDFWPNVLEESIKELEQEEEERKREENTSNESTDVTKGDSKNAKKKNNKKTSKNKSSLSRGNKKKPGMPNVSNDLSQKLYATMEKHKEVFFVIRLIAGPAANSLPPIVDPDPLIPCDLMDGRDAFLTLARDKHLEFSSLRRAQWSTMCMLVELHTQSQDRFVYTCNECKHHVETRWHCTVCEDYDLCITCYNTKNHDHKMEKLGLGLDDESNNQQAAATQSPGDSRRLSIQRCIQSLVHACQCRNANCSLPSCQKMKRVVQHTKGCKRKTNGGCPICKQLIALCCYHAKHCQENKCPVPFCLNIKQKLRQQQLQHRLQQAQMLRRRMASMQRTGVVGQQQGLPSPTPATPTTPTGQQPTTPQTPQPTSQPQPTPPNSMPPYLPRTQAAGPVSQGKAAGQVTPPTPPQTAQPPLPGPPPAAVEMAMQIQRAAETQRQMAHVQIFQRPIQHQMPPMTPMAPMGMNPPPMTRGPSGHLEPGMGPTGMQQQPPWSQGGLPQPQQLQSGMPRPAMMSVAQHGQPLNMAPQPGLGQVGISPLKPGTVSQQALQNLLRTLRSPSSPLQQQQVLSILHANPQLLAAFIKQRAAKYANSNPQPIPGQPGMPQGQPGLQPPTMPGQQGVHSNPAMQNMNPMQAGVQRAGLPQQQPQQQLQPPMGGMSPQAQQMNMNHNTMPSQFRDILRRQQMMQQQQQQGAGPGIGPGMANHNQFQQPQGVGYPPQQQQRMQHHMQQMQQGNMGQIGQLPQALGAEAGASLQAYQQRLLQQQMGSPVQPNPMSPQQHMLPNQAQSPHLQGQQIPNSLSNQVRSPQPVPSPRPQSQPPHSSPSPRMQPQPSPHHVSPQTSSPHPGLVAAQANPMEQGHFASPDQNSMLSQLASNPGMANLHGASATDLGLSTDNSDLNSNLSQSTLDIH
row,IC50,Structure (SMILES)
1,118 µM,O=C(Nc1ccc2c(O)cc(S(=O)(=O)O)cc2c1)Nc1ccc2c(O)cc(S(=O)(=O)O)cc2c1
2,21.3 µM,CC(=O)Nc1ccc(/N=N/c2c(S(=O)(=O)O)cc3cc(NC(=O)Nc4ccc5c(O)c(/N=N/c6ccccc6)c(S(=O)(=O)O)cc5c4)ccc3c2O)cc1

# Target: T3, Histone acetyltransferase p300
# Experiment: Inhibition of HAT p300-mediated […] assessed as residual activity at 1 mM using H4(1-20) and [14C]-acetyl CoA by scintillation counting; values are per cent of control
row,residual activity,Structure (SMILES)
1,84%,N=C(N)c1ccc(/C=C/c2ccc(C(=N)N)cc2)cc1
